According to ChEMBL document CHEMBL4834420, “Projected Dose Optimization of Amino- and Hydroxypyrrolidine Purine PI3Kδ Immunomodulators” (J Med Chem, 2021):

Key:
[1] = target: T1, Phosphatidylinositol 4,5-bisphosphate 3-kinase catalytic subunit delta isoform (Homo sapiens, UniProt O00329); experiment: Inhibition of PI3Kdelta in human whole blood assessed as reduction in anti-CD79b antibody-induced CD69 expression preincubated for 60 mins followed by anti-CD79b antibody stimulation and measured after 3 hrs by FACS analysis; type: tissue-based
T1 sequence (O00329 whole entry): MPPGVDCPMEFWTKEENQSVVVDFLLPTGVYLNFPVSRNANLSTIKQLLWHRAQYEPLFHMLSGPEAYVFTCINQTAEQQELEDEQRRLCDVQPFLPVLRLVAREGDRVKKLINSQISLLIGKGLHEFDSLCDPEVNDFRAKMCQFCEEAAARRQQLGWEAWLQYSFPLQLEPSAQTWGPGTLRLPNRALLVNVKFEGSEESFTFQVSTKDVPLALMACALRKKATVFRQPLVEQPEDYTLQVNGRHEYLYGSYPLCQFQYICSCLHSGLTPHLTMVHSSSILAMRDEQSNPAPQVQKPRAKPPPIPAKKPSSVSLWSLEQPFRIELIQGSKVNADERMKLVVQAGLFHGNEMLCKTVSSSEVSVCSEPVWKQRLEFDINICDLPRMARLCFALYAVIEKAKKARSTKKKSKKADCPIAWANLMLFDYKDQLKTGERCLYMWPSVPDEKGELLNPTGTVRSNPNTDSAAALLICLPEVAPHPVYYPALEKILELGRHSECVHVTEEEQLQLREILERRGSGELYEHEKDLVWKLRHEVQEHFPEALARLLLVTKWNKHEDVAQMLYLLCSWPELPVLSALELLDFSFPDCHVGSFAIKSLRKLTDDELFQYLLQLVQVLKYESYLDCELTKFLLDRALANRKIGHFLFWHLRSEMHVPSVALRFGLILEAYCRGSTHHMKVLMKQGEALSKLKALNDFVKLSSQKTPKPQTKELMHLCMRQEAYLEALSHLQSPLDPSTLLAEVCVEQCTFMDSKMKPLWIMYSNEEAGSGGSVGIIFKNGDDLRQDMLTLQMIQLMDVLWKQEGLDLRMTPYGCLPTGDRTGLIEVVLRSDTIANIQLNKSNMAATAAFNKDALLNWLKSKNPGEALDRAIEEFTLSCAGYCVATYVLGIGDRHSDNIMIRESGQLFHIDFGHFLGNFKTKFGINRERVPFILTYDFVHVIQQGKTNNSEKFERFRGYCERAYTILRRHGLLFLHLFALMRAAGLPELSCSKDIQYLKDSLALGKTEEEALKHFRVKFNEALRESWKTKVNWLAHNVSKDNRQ

[2] = Lipophilicity, log D of the compound by HPLC analysis; type: physicochemical
[3] = Volume of distribution in Wistar Han rat; type: ADME; details: in vivo
[4] = Plasma clearance in Beagle dog at 0.25 mg/kg, iv or 0.5 mg/kg, po; type: ADME, organism-based, Canis lupus familiaris
[5] = target: T1, Phosphatidylinositol 4,5-bisphosphate 3-kinase catalytic subunit delta isoform; experiment: Inhibition of PI3Kdelta in human whole blood assessed as reduction in antihuman IgE antibody-stimulated CD63 expression preincubated for 30 mins followed by antihuman IgE antibody stimulation and measured after 20 mins by FACS analysis; type: tissue-based
In short: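 Blood from healthy human volunteer donors, pre-incubated with compound (DMSO, varying concentrations) for 30 min at 37 °C. Basotest reagent B added for 30 min at 37 °C, then goat anti-human IgE (50 ng/mL in reagent A before addition) for 20 min at 37 °C. Stopped on ice, stained for CD63/IgE/CD203c/CD45 (20 min, 4 °C), RBC-lysed, and read by flow cytometry. IgE+ basophils gated, CD63+ scored; IC50 from sigmoidal fit of % inhibition.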

[6] = Inhibition of rat PI3Kdelta
[7] = target: Cytochrome P450 2C19 (Homo sapiens, UniProt P33261); experiment: Inhibition of CYP2C19 (unknown origin); type: ADME
Cytochrome P450 2C19, sequence (P33261 whole entry): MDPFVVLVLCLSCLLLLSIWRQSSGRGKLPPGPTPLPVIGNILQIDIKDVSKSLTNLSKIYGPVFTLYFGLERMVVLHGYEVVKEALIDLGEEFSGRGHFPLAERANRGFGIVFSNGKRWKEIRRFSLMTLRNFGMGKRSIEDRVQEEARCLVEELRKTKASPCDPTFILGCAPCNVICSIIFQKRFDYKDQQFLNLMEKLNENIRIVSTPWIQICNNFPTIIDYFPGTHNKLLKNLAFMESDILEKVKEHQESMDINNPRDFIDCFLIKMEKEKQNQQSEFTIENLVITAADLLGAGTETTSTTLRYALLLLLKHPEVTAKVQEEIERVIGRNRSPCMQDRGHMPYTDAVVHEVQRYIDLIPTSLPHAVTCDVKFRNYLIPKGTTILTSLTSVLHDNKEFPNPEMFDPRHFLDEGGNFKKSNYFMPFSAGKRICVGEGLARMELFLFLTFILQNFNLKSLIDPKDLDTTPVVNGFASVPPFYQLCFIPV

[8] = target: Cytochrome P450 2D6 (Homo sapiens, UniProt P10635); experiment: Inhibition of CYP2D6 (unknown origin); type: ADME
Cytochrome P450 2D6, sequence (P10635 whole entry): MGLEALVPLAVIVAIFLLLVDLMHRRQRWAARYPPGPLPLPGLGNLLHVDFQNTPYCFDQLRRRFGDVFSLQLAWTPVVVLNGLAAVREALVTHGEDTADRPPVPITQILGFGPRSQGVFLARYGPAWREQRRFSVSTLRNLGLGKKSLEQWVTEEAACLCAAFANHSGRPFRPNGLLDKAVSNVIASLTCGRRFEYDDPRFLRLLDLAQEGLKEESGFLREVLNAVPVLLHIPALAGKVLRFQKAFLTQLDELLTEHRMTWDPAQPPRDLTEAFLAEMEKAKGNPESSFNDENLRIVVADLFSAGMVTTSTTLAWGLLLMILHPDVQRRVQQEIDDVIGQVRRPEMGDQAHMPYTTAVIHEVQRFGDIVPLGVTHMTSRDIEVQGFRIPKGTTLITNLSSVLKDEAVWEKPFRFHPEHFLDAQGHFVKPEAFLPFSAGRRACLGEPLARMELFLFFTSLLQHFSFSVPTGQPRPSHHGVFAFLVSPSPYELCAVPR

[9] = Intrinsic clearance in human hepatocytes; type: ADME, cell-based, Hepatocyte
[10] = Intrinsic clearance in C57BL/6 mouse at 1 mg/kg, iv or 3 mg/kg, po; type: ADME, organism-based; details: in vivo
[11] = Volume of distribution in C57BL/6 mouse; type: ADME; details: in vivo
[12] = target: T2, Phosphatidylinositol 4,5-bisphosphate 3-kinase catalytic subunit delta isoform (Mus musculus) (UniProt O35904); experiment: Inhibition of PI3Kdelta in Foxp3-GFP C57BL/6 mouse assessed as reduction in Treg population administered upto 7 days; details: dose 30-100 mg/kg, time day <=7
T2 sequence (whole entry): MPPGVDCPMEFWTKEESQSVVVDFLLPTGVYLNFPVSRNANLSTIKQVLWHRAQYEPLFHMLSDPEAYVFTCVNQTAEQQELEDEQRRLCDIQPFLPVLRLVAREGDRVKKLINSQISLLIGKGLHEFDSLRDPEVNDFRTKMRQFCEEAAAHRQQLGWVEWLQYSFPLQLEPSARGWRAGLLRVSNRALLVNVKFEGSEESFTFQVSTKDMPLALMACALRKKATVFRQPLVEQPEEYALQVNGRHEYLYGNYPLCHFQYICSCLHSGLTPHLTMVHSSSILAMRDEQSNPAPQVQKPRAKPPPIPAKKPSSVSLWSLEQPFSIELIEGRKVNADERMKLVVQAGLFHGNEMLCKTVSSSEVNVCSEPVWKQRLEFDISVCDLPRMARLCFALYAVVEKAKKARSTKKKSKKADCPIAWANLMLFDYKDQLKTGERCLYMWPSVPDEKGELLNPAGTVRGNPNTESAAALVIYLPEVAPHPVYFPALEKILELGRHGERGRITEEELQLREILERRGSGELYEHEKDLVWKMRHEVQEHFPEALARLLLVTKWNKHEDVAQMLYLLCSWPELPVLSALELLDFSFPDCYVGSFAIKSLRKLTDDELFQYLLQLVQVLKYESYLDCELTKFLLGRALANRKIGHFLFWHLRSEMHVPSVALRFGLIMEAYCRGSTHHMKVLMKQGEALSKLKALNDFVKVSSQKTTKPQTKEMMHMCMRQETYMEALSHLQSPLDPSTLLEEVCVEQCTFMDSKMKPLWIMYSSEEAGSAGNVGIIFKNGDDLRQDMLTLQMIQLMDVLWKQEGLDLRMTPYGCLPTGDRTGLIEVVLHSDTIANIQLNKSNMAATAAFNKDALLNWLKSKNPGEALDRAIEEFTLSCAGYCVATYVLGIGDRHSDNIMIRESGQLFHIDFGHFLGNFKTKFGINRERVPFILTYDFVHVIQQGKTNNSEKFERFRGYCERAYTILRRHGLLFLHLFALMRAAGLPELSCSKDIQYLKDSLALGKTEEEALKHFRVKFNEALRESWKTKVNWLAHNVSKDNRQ
In short: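 C57BL/6 Foxp3-GFP reporter mice were dosed at 30 and 100 mg/kg/day for up to 7 days. Treg population was monitored by bioluminescence imaging 10 min after ip injection of 3 mg luciferin. Radiance was quantified as photons/s/cm²/steradian. Diphtheria toxin served as a positive control.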

SMILES: CCn1c(-c2cnc(C)nc2)nc2c(N[C@H]3CCN(C(=O)C4CC4)C3)ncnc21
- IC50 [1]: 65 nM
- logD [2]: 0.8
- Vd [3]: 1 L/kg
- clearance [4]: 4.3 mL/min/kg
- IC50 [5]: 50 nM
- IC50 [6]: 6.6 nM
- IC50 [7]: > 50000 nM
- IC50 [8]: > 50000 nM
- CLint scaled [9]: < 2 mL/min/kg
- CL [10]: 10 mL/min/kg
- Vd [11]: 0.2 L/kg
- Activity [12]: Dose-Dependent Effect
